TRPC4 act – TRPC4 (mouse) channel activation; Q9QUQ5; HEK293 TRPC4beta/mu-opioid, Fluo4 calcium fluorescence; hits give high values; B-score at 10 µM; 0.49% of 310,000 active; AID 2237;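 active = B-score above 5 SD of library B-scores, and initial fluorescence ratio not above library mean plus 5 SD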;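 also: positive B-score marks a calcium rise read as TRPC4 activation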
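Material: HEK293 stable line with TRPC4beta plus mu-opioid receptor; technique: Fluo4 calcium-sensitive dye fluorescence, kinetic, 1 Hz baseline; timing: Fluo4 dye loading 45 min at room temperature, 110 s recording; controls: assay buffer as low control, maximal DAMGO as high control; read-out: integrated baseline-normalised fluorescence ratio, converted to per-well B score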
TRPC4 block – blocks the mouse TRPC4 cation channel. Q9QUQ5. HEK293 TRPC4beta/mu-opioid, DAMGO-evoked Fluo4 calcium flux; hits give low values. B-score at 10 µM. 0.39% of 300,000 active. AID 2247;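 active = B-score over 3 SD under the library average, no early fluorescence shift, positive overall ratio signal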
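Signal: kinetic Fluo4 fluorescence imaging of calcium influx. Material: stable TRPC4beta/mu-opioid receptor HEK293 cells. Probe or stimulus: DAMGO in two steps, submaximal then maximal.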
TRPC6 act – activates the mouse TRPC6 cation channel | HEK293-TRPC6 membrane potential dye fluorescence; hits give high values | 0.13% of 310,000 active | B-score at 10 µM | Q61143;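 active = B-score of the integrated fluorescence ratio above library mean plus 3 SD, and starting fluorescence ratio within library mean plus 5 SD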;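 also: higher score means more depolarization so channel activation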
Target sequence (Q61143 whole entry, looked up): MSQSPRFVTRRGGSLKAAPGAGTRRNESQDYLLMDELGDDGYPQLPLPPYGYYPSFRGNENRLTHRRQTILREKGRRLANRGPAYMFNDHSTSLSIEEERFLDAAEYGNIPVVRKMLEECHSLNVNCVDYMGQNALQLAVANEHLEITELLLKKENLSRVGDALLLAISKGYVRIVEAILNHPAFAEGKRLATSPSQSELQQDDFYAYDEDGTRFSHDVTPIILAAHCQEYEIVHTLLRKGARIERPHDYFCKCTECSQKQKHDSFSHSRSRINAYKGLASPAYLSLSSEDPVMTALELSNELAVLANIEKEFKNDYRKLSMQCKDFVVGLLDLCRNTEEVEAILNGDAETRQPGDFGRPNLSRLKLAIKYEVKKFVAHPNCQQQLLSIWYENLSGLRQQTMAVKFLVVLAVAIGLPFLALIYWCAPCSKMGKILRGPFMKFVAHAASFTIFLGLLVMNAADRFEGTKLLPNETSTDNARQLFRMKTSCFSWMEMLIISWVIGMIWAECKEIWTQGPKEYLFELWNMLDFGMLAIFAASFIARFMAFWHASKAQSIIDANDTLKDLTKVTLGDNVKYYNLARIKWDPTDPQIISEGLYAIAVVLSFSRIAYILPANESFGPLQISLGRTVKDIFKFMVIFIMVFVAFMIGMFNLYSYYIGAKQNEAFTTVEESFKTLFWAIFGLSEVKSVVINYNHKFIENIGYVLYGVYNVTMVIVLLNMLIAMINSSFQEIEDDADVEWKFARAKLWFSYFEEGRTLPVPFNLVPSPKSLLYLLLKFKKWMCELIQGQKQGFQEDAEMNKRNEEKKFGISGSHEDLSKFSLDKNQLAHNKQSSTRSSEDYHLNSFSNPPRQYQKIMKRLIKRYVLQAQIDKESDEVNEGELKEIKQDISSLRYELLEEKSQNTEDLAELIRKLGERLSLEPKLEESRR
TRPC6 inh – mouse TRPC6 channel inhibition; Q61143; HEK293-TRPC6, membrane potential dye, ACh-evoked depolarization; hits give low values; B-score at 10 µM; 1.1% of 310,000 active;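 active = B-score under library mean minus 3 SD, initial fluorescence not abnormally high, positive integrated signal ratio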;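 also: B-score derived from integrated fluorescence ratio over the kinetic read; more negative B-score means stronger inhibition of depolarization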
TRPC4 PAM – allosterically enhances the mouse TRPC4 cation channel; Q9QUQ5; HEK293 TRPC4beta/mu-opioid, DAMGO EC20, Fluo-4 Ca2+ flux; hits give high values; B-score at 10 µM; 0.42% of 310,000 active;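 active = B-score of calcium response area above 5 SD of library B-scores, with initial fluorescence ratio within 5 SD of library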
A number is an active result; 0 = inactive. In the library only some 2.3% were active in any assay of this set; here they are far more common.

SMILES	TRPC4 act	TRPC4 block	TRPC6 act	TRPC6 inh	TRPC4 PAM
CCOC(=O)C1(CCOC)CCN(Cc2ccncc2)CC1	0	0	0	0	0
CC(C)Sc1nc(N)c2c3c(sc2n1)CN(C)CC3	0	0	0	0	0
COc1ccc(N2CCN(S(=O)(=O)CCNC(=O)COc3ccc(Cl)cc3)CC2)cc1	0	0	0	0	0
CCCc1c(O)nc(SCCN(CC)CC)[nH]c1=O	112	0	0	0	0
Cc1nc(CNC(=O)CC2C(=O)NCCN2Cc2cccc(Oc3ccccc3)c2)cs1 (centres undefined)	0	0	0	0	0
CCN1CCOC(CC(=O)Nc2ccc([N+](=O)[O-])cc2)C1=O (centres undefined)	0	0	0	0	0
CC1CC(C)CN(CCCNC(=O)c2nn(C)c3c2CS(=O)(=O)c2ccccc2-3)C1 (centres undefined)	98	0	0	0	0
CC(C)CN(C(=O)COC(=O)COc1ccc2ccccc2c1)c1c(N)n(Cc2ccccc2)c(=O)[nH]c1=O	0	0	0	0	16
CCCOc1ccc(CSC(=N)N)cc1C(=O)OC	185	0	0	0	0
CCOC(=O)c1c(NC(=O)CSc2nnc(C)c(=O)[nH]2)sc2c1CCCC2	0	0	0	0	0
CCN(CC)CCNCC1C(=O)O[C@@H]2C[C@@]3(C)CCC[C@H](C)C3=C[C@H]12 (some centres undefined)	0	0	0	0	11
CN(C)CCCN(C(=O)c1ccco1)c1nc2cc3c(cc2s1)OCO3	0	0	0	-7.83	0
Nc1nc2ccccc2n1CCOc1ccc(Cl)cc1	0	-7	0	0	0
Cc1c(C(=O)Nc2ccc3c(c2)OCCO3)sc2ncnc(N3CCCCC3C)c12 (centres undefined)	0	0	0	0	0
CCOC(=O)/C(=N\Nc1ccc(C(C)=O)cc1)c1csc(Nc2ccccc2)n1	0	0	0	0	0
CCN(C(=O)Cc1c(C(=O)O)[nH]c2ccccc12)c1ccc(OC)cc1	0	0	0	0	0
COc1cccc(C(=O)NCCCN2CCN(CCCNC(=O)c3cccc(OC)c3)CC2)c1	0	0	0	0	12
COCCCNC(=O)c1cc2c(-c3cccc(OC)c3)nn(C)c2s1	0	0	0	0	0
N#C/C(=C\c1ccc(O)c(Br)c1)C(=O)N1CCCCC1	0	0	0	0	0
CC1Sc2ccc(S(=O)(=O)N3CCC(C(=O)NCc4ccccc4)CC3)cc2NC1=O (centres undefined)	0	0	0	0	0
COc1ccc(/C=C2\N=C(C)OC2=O)cc1[N+](=O)[O-]	0	0	0	0	0
COc1ccccc1N1CCN(C2CCCN(C(=O)c3ccsc3)C2)CC1 (centres undefined)	0	0	0	0	0
O=C(NCC(c1ccc(F)cc1)N1CCOCC1)c1ccco1 (centres undefined)	0	0	0	0	0
CC12CCC(C(=O)NC3CCCCC3)([C@H](Br)C1=O)C2(C)C (some centres undefined)	0	0	0	0	0
O=C(NCc1cn(-c2ccccc2)nc1-c1ccccc1)c1cccc([N+](=O)[O-])c1	0	0	0	0	0
SMILES	TRPC4 act	TRPC4 block	TRPC6 act	TRPC6 inh	TRPC4 PAM
CCn1c(N2CCN(Cc3ccc([N+](=O)[O-])cc3)CC2)nc2ccccc21	124	0	0	0	12
Cc1cccc(NC(=O)c2cc3c(=O)n4ccccc4nc3s2)c1	0	0	0	0	0
O=c1c2ccc(Cl)cc2nc(-c2cccc(C(F)(F)F)c2)n1O	51	0	0	0	0
Cc1ccc(NC(=O)NC(=O)CN2C(=O)NC3(CCCCCCC3)C2=O)c(C)c1	0	0	0	-5.6	0
COc1ccc(NC2CCCN(C(=O)c3cc4ncccn4n3)C2)cc1 (centres undefined)	0	0	0	0	0
COc1ccc(NC(=O)Nc2ccc(C(C)C)cc2)cc1	0	-6	0	0	0
O=C(Nc1ccccc1)/C(=C1\CCCN1)[N+](=O)[O-]	0	0	0	0	0
Cc1cccc(C(=O)N2CCC(=O)N(C(COCc3cccc(Cl)c3)Cc3ccccc3)CC2)c1 (centres undefined)	45	0	0	0	0
COc1ccccc1NC(=O)C1CCCN(S(=O)(=O)c2ccc(-n3cnnn3)cc2)C1 (centres undefined)	0	0	0	0	0
CCCOc1ccc(C(=O)NNC(=S)NC(=O)c2ccco2)cc1	217	0	0	0	0
CCn1c(N2CCN(C(=O)NC3CCCCC3)CC2)nc2ccccc21	46	0	0	0	0
C=CCNC(=O)c1cc2c(=O)n3cc(C)ccc3nc2nc1NCC1CCCO1 (centres undefined)	0	0	0	-5.9	0
Cc1cc(=O)c2cccc(Br)c2[nH]1	0	0	0	0	0
COCCNC(=S)Nc1ccc2nc(N3CCOCC3)cc(C)c2c1	0	0	0	0	0
O=C(Nc1nnc(-c2ccccc2Cl)o1)c1nc2ccccc2s1	185	0	0	0	0
O=C(O)C1C2CCC(CC2)C1C(=O)N1CCN(Cc2ccc(F)cc2)CC1 (centres undefined)	87	0	0	0	0
O=[N+]([O-])c1cc(CSC2=NCCN2)ccc1O	0	0	0	0	0
COc1cc(CN(C2CCCCC2C)S(=O)(=O)c2ccc(S(=O)(=O)NC3CC3)cc2)cc(OC)c1OC (centres undefined)	0	0	0	0	0
Cc1ccccc1OCC(=O)NC(=S)Nc1ccccc1N1CCN(S(C)(=O)=O)CC1	0	0	0	0	0
C=CCOC(=O)C1=C[C@H](c2ccc(C(F)(F)F)cc2)[C@@H](CCCO)[C@H](OCC)O1	0	-5	0	0	0
O=C(N/N=C\c1ccc(Cl)s1)C1COc2ccccc2O1 (centres undefined)	70	0	0	0	0
O=C(c1ccco1)N1N=C(C2CCCCC2)CC1(O)C(F)(F)F (centres undefined)	0	0	0	0	0
S=c1[nH]ncn2c1cc1oc3ccccc3c12	0	0	0	0	0
O=C1C2C(c3ccccc3)C=CC(c3ccccc3)C2C(=O)N1c1ccccn1 (centres undefined)	0	0	0	0	0
CCNc1nc(NC(C)(C)C)nc(N2CCCC2)n1	0	-8	0	0	0
SMILES	TRPC4 act	TRPC4 block	TRPC6 act	TRPC6 inh	TRPC4 PAM
CC1(C)CC2CC(C)(CN2C(=O)COC(=O)c2n[nH]c(=O)c3ccccc23)C1 (centres undefined)	0	0	0	0	11
Cc1ccccc1C(=O)OC1CCCN(C)C1 (centres undefined)	0	0	0	0	14
CCNC(=S)N/N=C/c1cc(C)n(-c2ccc(Cl)cc2)c1C	0	0	0	0	22
Cc1ccc(NS(=O)(=O)c2ccc(NS(=O)(=O)c3cccs3)cc2)cc1	0	0	0	0	16
CC(=O)Cn1ncc(N2CCOCC2)cc1=O	0	-8	0	0	0
CC(C)NS(=O)(=O)c1ccc(NC(=O)C(C)Oc2ccc(C(=O)c3ccccc3)cc2)cc1 (centres undefined)	0	0	0	0	44
Cn1c(=O)c(/C=C/c2ccccc2)nc2ccccc21	0	0	0	0	0
COCCNCC(O)CON=C1c2ccccc2-c2ccccc21 (centres undefined)	55	0	0	0	0
Fc1ccc(-n2cc(CNCCc3ccccn3)c(-c3ccccc3Cl)n2)cc1	253	0	0	0	0
